Experimental data gathered from unrelated publications.
Target: Receptor-interacting serine/threonine-protein kinase 2 (RIPK2, Homo sapiens, UniProt O43353)

Cc1cnc(NC2CCOCC2)nc1-n1cnc(C(=O)NC(CN)c2cc(F)cc(Cl)c2)c1 (stereo not shown)  remaining activity (enzyme activity; inhibitor; radiometric; 1 µM): 90%
Cc1ccc(C(=O)NCc2ccsc2)cc1C#Cc1cn(C(C)C)c2ncnc(N)c12  activity vs control (enzyme activity; inhibitor; 1 µM): 14%
CCN(CC)CCNC(=O)c1c(C)[nH]c(/C=C2\C(=O)Nc3ccc(F)cc32)c1C  inhibition (enzyme activity; inhibitor; 0.3 µM): -10%
COc1cc(-c2cn(C3CCc4ccccc4N(CC(F)(F)F)C3=O)nn2)ccc1-n1ccc(C)n1 (stereo not shown)  remaining binding (cell-free assay; competition with immobilised ligand; 1 µM): 93%
CN1CC(Oc2cnc(C#N)cc2-c2ccn3nc(NC(=O)C4CC4)cc3c2)C1  inhibition (enzyme activity; inhibitor; 1 µM): 81%
Cc1cc(NC(=O)c2cccc3cc(-c4cccc5[nH]nc(N)c45)ccc23)ccc1F  activity vs control (enzyme activity; inhibitor; 0.1 µM): 110%
CC(=O)N1CCC(c2ccc(C(=O)NC(=N)N)cc2C(F)(F)F)CC1  remaining binding (cell-free assay; competition with immobilised ligand; 1 µM): 100%
CNC(=O)c1cc(Oc2ccc(NC(=O)Nc3ccc(Cl)c(C(F)(F)F)c3)cc2)ccn1  remaining signal (cell-free assay; 0.5 µM): 86.2%
F[C@@H]1CCN(c2nccc(-c3cnn4ncccc34)n2)C1  remaining binding (binding; 1 µM): 100%
Oc1ccc(-c2nc(-c3ccncc3)c(-c3ccc(F)cc3)[nH]2)cc1  remaining signal (cell-free assay; 0.5 µM): 46.8%
CCCS(=O)(=O)Nc1ccc(F)c(C(=O)c2c[nH]c3ncc(-c4ccc(Cl)cc4)cc23)c1F  inhibition (enzyme activity; inhibitor; 1 µM): < 10%
Cn1cnc(Br)c1C1=CN(c2ncnc3[nH]cnc23)CCS1  inhibition (enzyme activity; inhibitor; radiometric; 50 nM): 16.6%
C[C@@H]1CN(c2cc(-c3n[nH]c4ccc(OC5(C)CC5)cc34)ncn2)C[C@H](C)O1  remaining binding (cell-free assay; competition with immobilised ligand; 0.1 µM): 100%
Cc1ccc(Nc2nccc(N(C)c3ccc4c(C)n(C)nc4c3)n2)cc1S(N)(=O)=O  remaining activity (enzyme activity; inhibitor; 0.5 µM): 68.2%
CN1CCN(c2cnc3c(C4CCN(C(=O)c5ccc(OC(F)(F)F)cc5N)CC4)ncnc3c2)CC1  remaining binding (cell-free assay; competition with immobilised ligand; 1 µM): 100%
O=C(Nc1cnn(-c2csc(C(=O)NC3COC3)c2)c1)Nc1c(F)cccc1Cl  remaining activity (enzyme activity; inhibitor; 5 µM): 80.2%
COc1cc(/C=C/C(=O)CC(=O)/C=C/c2ccc(O)c(OC)c2)ccc1O  activity vs control (enzyme activity; inhibitor; 1 µM): 16%
CC(C)(C)c1nc2c(s1)c1nc(N)ncc1c1ccc(NS(=O)(=O)c3c(F)cccc3F)c(F)c12  remaining activity (enzyme activity; inhibitor; radiometric; 1 µM): 70%
FC(F)c1nc2ccccc2n1-c1nc(N2CCOCC2)nc(N2CCOCC2)n1  remaining activity (enzyme activity; inhibitor; 10 µM): 89%
CCc1ccccc1C(=O)Nc1n[nH]c2c(C)c(F)c(C3C(C#N)=C(C)N(C)C(C)=C3C#N)cc12  remaining binding (cell-free assay; competition with immobilised ligand; 1 µM): 100%
COc1cc(Nc2cnc(C#N)c(O[C@H](C)CN(C)C)n2)ncc1-c1cnn(C)c1  remaining activity (enzyme activity; inhibitor; radiometric; 1 µM): 97%
COc1cc2ncnc(Nc3ccc(Oc4ccccc4)cc3)c2cc1OC  remaining signal (cell-free assay; 0.5 µM): 55.5%
C[C@H](NC(=O)c1cnc2n1[C@](C)(Cc1ccc(C#N)cc1)C(=O)N2c1cc(Cl)c(F)c(Cl)c1)C(=O)NC1(c2ccccn2)CC1  remaining binding (cell-free assay; competition with immobilised ligand; 1 µM): 68%
CNCc1ccc(-c2cc(-c3nc(-c4ccc(S(=O)(=O)C(C)C)cc4)cnc3N)on2)cc1  inhibition (enzyme activity; inhibitor; 0.4 µM): 6%
Cc1nccc(COC(=O)N2C[C@@H]3[C@@H](CNC(=O)c4ccc5[nH]nnc5c4)[C@@H]3C2)n1  remaining binding (cell-free assay; competition with immobilised ligand; 1 µM): 100%
Cn1c(=O)n(-c2ccc(C(C)(C)C#N)cc2)c2c3cc(-c4cnc5ccccc5c4)ccc3ncc21  remaining activity (enzyme activity; inhibitor; 10 µM): 28%
CCS(=O)(=O)c1cc2cc(C[C@@](O)(CC(C)(C)c3ccc(F)cc3C(N)=O)C(F)(F)F)[nH]c2cn1  remaining binding (cell-free assay; competition with immobilised ligand; 1 µM): 100%
FC(F)(F)Oc1cccc(-c2cnc3ccc(-c4ccncc4)nn23)c1  activity vs control (enzyme activity; inhibitor; radiometric; 5 µM): 22%
